Measured values taken from ChEMBL document CHEMBL1151428, “Capability of 11 antipneumococcal antibiotics to select for resistance by multistep and single-step methodologies” (2007).
Converted amounts (≈) assume the structure as drawn.

Columns and labels:
Format in all cases: functional
Streptococcus pneumoniae [1] = test: Antimicrobial activity against drug-resistant Streptococcus pneumoniae isolate 24 after 50 passages with moxifloxacin measured after 10 antibiotic-free subculture by multi-step resistance selection technique
In short: (§1)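 Mutants selected by daily broth passage in subinhibitory drug in cation-adjusted Mueller-Hinton broth with 5% lysed horse blood. Stability was tested by 10 daily passages on blood agar without antibiotic, then macrodilution MIC.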

Streptococcus pneumoniae [2] = test: Antimicrobial activity against drug-resistant Streptococcus pneumoniae isolate 3676 after 50 passages by multi-step resistance selection technique
In short: (§2)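 Daily serial passage in broth at subinhibitory drug levels: 1 ml cation-adjusted Mueller-Hinton broth with 5% lysed horse blood; fresh broth for tigecycline. Each day 10 μl inoculum taken from the tube one to two dilutions below MIC matching growth-control turbidity, used to set next MIC. Continued until ≥8-fold MIC rise, minimum 14, maximum 50 passages; MIC read by macrodilution.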

Streptococcus pneumoniae [3] = test: Antimicrobial activity against drug-resistant Streptococcus pneumoniae isolate 24 by NCCLS M7-A7 method
Streptococcus pneumoniae [4] = test: Antimicrobial activity against drug-resistant Streptococcus pneumoniae isolate 3009 by NCCLS M7-A7 method
Streptococcus pneumoniae [5] = test: Antimicrobial activity against drug-resistant Streptococcus pneumoniae isolate 2527 by NCCLS M7-A7 method
Streptococcus pneumoniae [6] = test: Antimicrobial activity against drug-resistant Streptococcus pneumoniae isolate 1635 by NCCLS M7-A7 method
Streptococcus pneumoniae [7] = test: Antimicrobial activity against drug-resistant Streptococcus pneumoniae isolate 3274 by NCCLS M7-A7 method
Streptococcus pneumoniae [8] = test: Antimicrobial activity against drug-resistant Streptococcus pneumoniae isolate 3665 after 50 passages by multi-step resistance selection technique; in short: as §2
Streptococcus pneumoniae [9] = test: Antimicrobial activity against drug-resistant Streptococcus pneumoniae isolate 1635 after 49 passages with clarithromycin measured after 10 antibiotic-free subculture by multi-step resistance selection technique
Streptococcus pneumoniae [10] = test: Antimicrobial activity against drug-resistant Streptococcus pneumoniae isolate 3009 after 21 passages with gemifloxacin measured after 10 antibiotic-free subculture by multi-step resistance selection technique; in short: as §1
Streptococcus pneumoniae [11] = test: Antimicrobial activity against drug-resistant Streptococcus pneumoniae isolate 3274 after 50 passages by multi-step resistance selection technique
In short: (§3)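 Daily serial passage in subinhibitory drug levels in 1 ml cation-adjusted Mueller-Hinton broth with 5% lysed horse blood; fresh broth for tigecycline. Each day, 10 μl were taken from the tube one to two dilutions below the MIC whose turbidity matched the growth control, and used to set the next MIC. MIC by macrodilution.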

Streptococcus pneumoniae [12] = test: Antimicrobial activity against drug-resistant Streptococcus pneumoniae isolate 3665 after 38 passages with moxifloxacin measured after 10 antibiotic-free subculture by multi-step resistance selection technique
Streptococcus pneumoniae [13] = test: Antimicrobial activity against drug-resistant Streptococcus pneumoniae isolate 24 after 50 passages by multi-step resistance selection technique; in short: as §3
Streptococcus pneumoniae [14] = test: Antimicrobial activity against drug-resistant Streptococcus pneumoniae isolate 1076 after 14 passages with Telithromycin measured after 10 antibiotic-free subculture by multi-step resistance selection technique; in short: as §1
Streptococcus pneumoniae [15] = test: Antimicrobial activity against drug-resistant Streptococcus pneumoniae isolate 1635 after 14 passages with azithromycin measured after 10 antibiotic-free subculture by multi-step resistance selection technique; in short: as §1
Streptococcus pneumoniae [16] = test: Antimicrobial activity against drug-resistant Streptococcus pneumoniae isolate 3676 after 44 passages with clarithromycin measured after 10 antibiotic-free subculture by multi-step resistance selection technique
Streptococcus pneumoniae [17] = test: Antimicrobial activity against drug-resistant Streptococcus pneumoniae isolate 1076 after 35 passages with moxifloxacin measured after 10 antibiotic-free subculture by multi-step resistance selection technique; in short: as §1
Streptococcus pneumoniae [18] = test: Antimicrobial activity against drug-resistant Streptococcus pneumoniae isolate 3665 by NCCLS M7-A7 method
Streptococcus pneumoniae [19] = test: Antimicrobial activity against drug-resistant Streptococcus pneumoniae isolate 37 by NCCLS M7-A7 method
Streptococcus pneumoniae [20] = test: Antimicrobial activity against drug-resistant Streptococcus pneumoniae isolate 3676 after 50 passages with moxifloxacin measured after 10 antibiotic-free subculture by multi-step resistance selection technique
Streptococcus pneumoniae [21] = test: Antimicrobial activity against drug-resistant Streptococcus pneumoniae isolate 2527 after 14 passages with gemifloxacin measured after 10 antibiotic-free subculture by multi-step resistance selection technique; in short: as §1
Streptococcus pneumoniae [22] = test: Antimicrobial activity against drug-resistant Streptococcus pneumoniae isolate 3274 after 48 passages with Telithromycin measured after 10 antibiotic-free subculture by multi-step resistance selection technique; in short: as §1
Streptococcus pneumoniae [23] = test: Antimicrobial activity against drug-resistant Streptococcus pneumoniae isolate 1635 after 14 passages with clindamycin measured after 10 antibiotic-free subculture by multi-step resistance selection technique
Streptococcus pneumoniae [24] = test: Antimicrobial activity against drug-resistant Streptococcus pneumoniae isolate 3243 after 29 passages with Telithromycin measured after 10 antibiotic-free subculture by multi-step resistance selection technique; in short: as §1
Streptococcus pneumoniae [25] = test: Antimicrobial activity against drug-resistant Streptococcus pneumoniae isolate 1076 by NCCLS M7-A7 method
Streptococcus pneumoniae [26] = test: Antimicrobial activity against drug-resistant Streptococcus pneumoniae isolate 3243 after 33 passages with azithromycin measured after 10 antibiotic-free subculture by multi-step resistance selection technique; in short: as §1
Streptococcus pneumoniae [27] = test: Antimicrobial activity against drug-resistant Streptococcus pneumoniae isolate 3009 after 50 passages by multi-step resistance selection technique
In short: as §3, with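 “MIC. […]” for “MIC.”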

Streptococcus pneumoniae [28] = test: Antimicrobial activity against drug-resistant Streptococcus pneumoniae isolate 3243 by NCCLS M7-A7 method
Streptococcus pneumoniae [29] = test: Antimicrobial activity against drug-resistant Streptococcus pneumoniae isolate 3665 after 26 passages with clarithromycin measured after 10 antibiotic-free subculture by multi-step resistance selection technique
Streptococcus pneumoniae [30] = test: Antimicrobial activity against drug-resistant Streptococcus pneumoniae isolate 2527 after 20 passages with azithromycin measured after 10 antibiotic-free subculture by multi-step resistance selection technique; in short: as §1
Streptococcus pneumoniae [31] = test: Antimicrobial activity against drug-resistant Streptococcus pneumoniae isolate 2527 after 50 passages by multi-step resistance selection technique
In short: as §3, with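 “MIC. […]” for “MIC.”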

Streptococcus pneumoniae [32] = test: Antimicrobial activity against drug-resistant Streptococcus pneumoniae isolate 3243 after 50 passages by multi-step resistance selection technique
In short: as §3, with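 “MIC. […]” for “MIC.”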

Streptococcus pneumoniae [33] = test: Antimicrobial activity against drug-resistant Streptococcus pneumoniae isolate 1635 after 50 passages by multi-step resistance selection technique; in short: as §3
Streptococcus pneumoniae [34] = test: Antimicrobial activity against drug-resistant Streptococcus pneumoniae isolate 1077 after 15 passages with Telithromycin measured after 10 antibiotic-free subculture by multi-step resistance selection technique; in short: as §1
Streptococcus pneumoniae [35] = test: Antimicrobial activity against drug-resistant Streptococcus pneumoniae isolate 3243 after 41 passages with clarithromycin measured after 10 antibiotic-free subculture by multi-step resistance selection technique
Streptococcus pneumoniae [36] = test: Antimicrobial activity against drug-resistant Streptococcus pneumoniae isolate 3009 after 19 passages with moxifloxacin measured after 10 antibiotic-free subculture by multi-step resistance selection technique; in short: as §1
Streptococcus pneumoniae [37] = test: Antimicrobial activity against drug-resistant Streptococcus pneumoniae isolate 3676 after 14 passages with Telithromycin measured after 10 antibiotic-free subculture by multi-step resistance selection technique

C[C@@H](O)[C@H]1C(=O)N2C(C(=O)O)=C(SCCNC=N)C[C@H]12 [IMIPENEM ANHYDROUS]
MIC (Streptococcus pneumoniae [1]): 0.5 µg/mL (≈ 1.67 µM) | MIC (Streptococcus pneumoniae [2]): 0.016 µg/mL (≈ 0.0534 µM) | MIC (Streptococcus pneumoniae [3]): 0.5 µg/mL (≈ 1.67 µM) | MIC (Streptococcus pneumoniae [4]): 0.008 µg/mL (≈ 0.0267 µM) | MIC (Streptococcus pneumoniae [5]): 0.25 µg/mL (≈ 0.835 µM) | MIC (Streptococcus pneumoniae [6]): 0.002 µg/mL (≈ 0.00668 µM) | MIC (Streptococcus pneumoniae [7]): 0.016 µg/mL (≈ 0.0534 µM) | MIC (Streptococcus pneumoniae [8]): 0.016 µg/mL (≈ 0.0534 µM) | MIC (Streptococcus pneumoniae [9]): 0.002 µg/mL (≈ 0.00668 µM) | MIC (Streptococcus pneumoniae [10]): 0.008 µg/mL (≈ 0.0267 µM) | MIC (Streptococcus pneumoniae [11]): 0.03 µg/mL (≈ 0.1 µM) | MIC (Streptococcus pneumoniae [12]): 0.03 µg/mL (≈ 0.1 µM) | MIC (Streptococcus pneumoniae [13]): 0.5 µg/mL (≈ 1.67 µM) | MIC (Streptococcus pneumoniae [14]): 0.004 µg/mL (≈ 0.0134 µM) | MIC (Streptococcus pneumoniae [15]): 0.002 µg/mL (≈ 0.00668 µM) | MIC (Streptococcus pneumoniae [16]): 0.016 µg/mL (≈ 0.0534 µM) | MIC (Streptococcus pneumoniae [17]): 0.008 µg/mL (≈ 0.0267 µM) | MIC (Streptococcus pneumoniae [18]): 0.03 µg/mL (≈ 0.1 µM) | MIC (Streptococcus pneumoniae [19]): 0.5 µg/mL (≈ 1.67 µM) | MIC (Streptococcus pneumoniae [20]): 0.03 µg/mL (≈ 0.1 µM) | MIC (Streptococcus pneumoniae [21]): 0.125 µg/mL (≈ 0.418 µM) | MIC (Streptococcus pneumoniae [22]): 0.016 µg/mL (≈ 0.0534 µM) | MIC (Streptococcus pneumoniae [23]): 0.002 µg/mL (≈ 0.00668 µM) | MIC (Streptococcus pneumoniae [24]): 0.016 µg/mL (≈ 0.0534 µM) | MIC (Streptococcus pneumoniae [25]): 0.008 µg/mL (≈ 0.0267 µM) | MIC (Streptococcus pneumoniae [26]): 0.03 µg/mL (≈ 0.1 µM) | MIC (Streptococcus pneumoniae [27]): 0.008 µg/mL (≈ 0.0267 µM) | MIC (Streptococcus pneumoniae [28]): 0.016 µg/mL (≈ 0.0534 µM) | MIC (Streptococcus pneumoniae [29]): 0.03 µg/mL (≈ 0.1 µM) | MIC (Streptococcus pneumoniae [30]): 0.5 µg/mL (≈ 1.67 µM) | MIC (Streptococcus pneumoniae [31]): 0.25 µg/mL (≈ 0.835 µM) | MIC (Streptococcus pneumoniae [32]): 0.016 µg/mL (≈ 0.0534 µM) | MIC (Streptococcus pneumoniae [33]): 0.002 µg/mL (≈ 0.00668 µM) | MIC (Streptococcus pneumoniae [34]): 0.008 µg/mL (≈ 0.0267 µM) | MIC (Streptococcus pneumoniae [35]): 0.03 µg/mL (≈ 0.1 µM) | MIC (Streptococcus pneumoniae [36]): 0.008 µg/mL (≈ 0.0267 µM) | MIC (Streptococcus pneumoniae [37]): 0.008 µg/mL (≈ 0.0267 µM)
